A selection: hits, their analogues and other compounds. The true share with any hit is near 1.9%.
PLC-gamma1 inh: blocks human PLC-gamma1 enzyme activity; 370,000 compounds, 0.84% hits; inhibition, % at 12.2 µM; P19174; purified PLC-gamma1, fluorogenic substrate, fluorescence; AID 720700; in the data active = inhibition above about 9.5%
Arr AP2 block: blocks beta-arrestin peptide binding to AP2 adaptin; 340,000 compounds, 0.31% hits; inhibition, % at 10 µM; FITC-arrestin peptide / GST-AP2 beads, flow cytometry; AP2 beta2 appendage carries R879A mutation;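 active = inhibition above a set limit, near 3 SD of compounds lacking own fluorescence, cut at about 54% in these data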;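 also: plate controls were DMSO wells for no effect and 5 µM unlabelled arrestin peptide for full effect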
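test system = AP2 appendage R879A on GSH beads | buffer or medium = PBS plus Tween 20 (0.05%) and BSA (0.1%) | incubation = 12 min plus 1 h, RT | detection = bead flow cytometry, FITC channel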
proCasp7 act: activates human procaspase-7, counter-screen for procaspase-3 activators; recombinant procaspase-7, Ac-DEVD-pNA absorbance 405 nm; D23A/D198A/D206A triple mutant, cannot self-cleave; scale: DMSO 0, 5 µM enzyme 100; AID 463210; activation, % at 8.5 µM; 330,000 compounds, 0.093% hits; P55210;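 active = percent activation above the screen-wide mean plus 3 SD, cut at about 25% in these data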
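System: Procaspase-7 triple mutant (PC-7 D3A); measure: % activation from two-timepoint absorbance difference, scaled to controls; times: 1 h compound preincubation, 2 h substrate cleavage, 25 °C; also added: Ac-DEVD-pNA substrate, 400 µM as added; measured by: Epi-absorbance of released pNA at 405 nm, two timepoints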
sPLA2-III inh: Inhibits HGIII-sPLA2 liposome hydrolysis, primary screen; Q9NZ20; QFRET BODIPY PC-A2 liposome hydrolysis, fluorescence; inhibition, % at 12.2 µM; 370,000 compounds, 0.56% hits; AID 743126;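 active = inhibition above mean plus 3 SD of compounds lying within the high and low control bounds, cut at about 19% in these data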;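 also: 0% = median of test compound wells and 100% = no enzyme DMSO wells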
PLC-beta3 inh: PLC-beta3 (human) inhibition, primary screen; Purified PLC-beta3, fluorogenic substrate, fluorescence; Q01970; inhibition, % at 12.2 µM; 370,000 compounds, 0.18% hits; AID 720704; in the data active = inhibition above about 11%;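 also: 0% = median of compound wells on plate and 100% = full blocker control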
procasp3 activ: activates human procaspase-3. P42574. recombinant procaspase-3 D3A, Ac-DEVD-pNA absorbance 405 nm. activation, % at 8.5 µM. 330,000 compounds, 0.11% hits. AID 463141;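 active = activation above the mean of all tested compounds plus 3 SD, cut at about 21% in these data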;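 also: 0% = DMSO alone and 100% = DMSO wells spiked with extra 5 µM PC-3 D3A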
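Test system: Procaspase-3 D3A mutant; medium: Zinc-free HEPES/NaCl buffer with 0.01% Triton X-100 at pH 7.4; reagent: DEVD-pNA substrate; doses: one concentration, 8.5 µM nominal, 0.8% DMSO; times: 1 h preincubation plus 2 h reaction at 25 °C; signal: Epi-absorbance at 405 nm of released p-nitroaniline, 0 and 120 min; replicates: singlicate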
Arr AP2 CP1: blocks beta-arrestin peptide binding to human AP2 | shares compounds with Arr AP2 block | GST-AP2 beads, FITC arrestin peptide binding, flow cytometry; GST-fused beta2-adaptin appendage, R879A mutant | inhibition, % at 10 µM | 1,300 compounds, 2% hits | AID 504908;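 active = inhibition above a set limit, roughly 3 SD of non-fluorescent compound noise, cut at about 38% in these data; inactive = inhibition at or below that limit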;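 also: loss of bead fluorescence from 50 nM FITC arrestin peptide bound to appendage; 0% = negative control wells and 100% = excess unlabelled arrestin peptide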
GST-FITC bead: GST-GSH bead binding interference, counter-screen | shares compounds with Arr AP2 block | inhibition, % at 10 µM | GST-fluorescein binding to GSH beads, fluorescence | 1,300 compounds, 2% hits;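 active = inhibition above 50%, about 3 SD of the inhibition seen with non-fluorescent compounds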;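 also: fluorescein maleimide labelled GST captured on 4 micron glutathione beads; higher means more loss of bead fluorescence from quenching or blocked binding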
Active calls of the source: *; nt = no result given.

SMILES | PLC-gamma1 inh | Arr AP2 block | proCasp7 act | sPLA2-III inh | PLC-beta3 inh | procasp3 activ | Arr AP2 CP1 | GST-FITC bead
COc1cc(NC(=S)Nc2ncccc2C)cc(OC)c1OC | -1.2 | 2.6 | -11.6 | 1.1 | -2.9 | 2.6 | nt | nt
COc1ccc(CCNC(=O)CSc2ccc(-c3cccs3)nn2)cc1OC | 2.9 | 13.2 | 3.5 | 3.0 | -1.7 | 2.0 | nt | nt
O=C(NCCC1=CCCCC1)C1CCN(S(=O)(=O)c2ccccc2)CC1 | 1.7 | 6.2 | 5.3 | 2.6 | 1.5 | 0.4 | nt | nt
CN(C)C(CNC(=O)c1cc(S(=O)(=O)N(C)c2ccccc2)ccc1Cl)c1ccccc1 (stereo not drawn) | 2.4 | 37.7 | 8.6 | -9.7 | -3.1 | -4.2 | nt | nt
C=C(C)[C@@H]1CC=C(CN2CCN(Cc3ccccc3)CC2)CC1 | 5.9 | 60.0* | -1.6 | -1.9 | -0.6 | 10.4 | -3.9 | 1.8
CCOC(=O)CN(C(=O)COC(=O)C1=NNC(=O)CC1)c1ccc(F)cc1 | 3.9 | -3.0 | 5.5 | -0.7 | 1.4 | 8.2 | nt | nt
COCc1ccc(CN2CCC(C(=O)Nc3cccc(-c4cccc(Cl)c4)c3)CC2)o1 | 0.7 | 56.6* | 1.1 | -42.0 | -6.2 | -5.5 | 9.1 | -0.3
CN(Cc1ccccc1)C(=O)COC(=O)COc1ccc(Cl)cc1 | 4.4 | 14.8 | 3.1 | 9.7 | -0.5 | 9.1 | nt | nt
Clc1ccc(OCc2nnnn2-c2ccccc2)cc1 | 2.0 | 73.2* | -6.8 | -3.3 | -1.3 | -8.9 | 4.6 | -4.8
Cc1cc(N/N=C/c2cccc(Br)c2)nc2ccccc12 | -3.2 | 56.7* | -13.8 | -2.7 | -9.4 | -5.8 | 5.0 | 0.1
Cc1cc2nc3ccc(N(C)C)cc3nc2cc1N | -21.0 | 64.3* | -32.3 | -0.5 | -29.0 | -9.0 | 44.3* | 20.8
O=C(Nc1ccc2nc(-c3ccco3)c(-c3ccco3)nc2c1)NC1CC1 | nt | 58.0* | nt | nt | nt | nt | 30.3 | 26.6
CCOC(=O)c1c(C)[nH]c(C(=O)CN2C(=O)C(=O)N(CC(C)C)C2=O)c1C | 2.3 | 55.6* | 5.3 | -4.7 | -5.9 | 5.5 | 0.3 | -2.7
COc1ccccc1NS(=O)(=O)c1cccc(C(=O)N2CCCCCC2)c1 | -3.8 | 55.0* | nt | 4.0 | -8.7 | nt | -3.9 | -7.5
COC(=O)c1ccc(CN2CCC(Oc3cccc(C(=O)N4CCOCC4)c3)CC2)cc1 | -1.7 | 70.1* | 4.2 | 3.0 | -8.7 | 1.4 | 2.6 | -4.5
CC(C)(C)NC(=O)COC(=O)c1ccccc1OCC(=O)Nc1ccc(Br)cc1 | 2.9 | 103.3* | 10.7 | -0.7 | 2.5 | -0.6 | -8.6 | -3.4
O=C(Nc1c(-c2ccc(F)cc2)nc2ncccn12)c1ccc(F)cc1 | -273.8 | nt | nt | 0.3 | -369.5 | nt | nt | nt
CCOC(=O)NC(Nc1ccc(C)cn1)(C(F)(F)F)C(F)(F)F | -0.9 | 7.5 | 2.5 | 10.9 | -1.6 | 0.8 | nt | nt
CCOC(=O)c1c(-c2cccs2)csc1NC(=O)c1ccncc1 | -0.8 | 14.0 | 1.2 | -0.3 | -2.3 | -1.7 | nt | nt
Cc1ccc(CN2C(=O)CCC2C(=O)NCCN2CCOCC2)cc1 (stereo not drawn) | 6.9 | 6.0 | -3.3 | 6.1 | 7.9 | 2.5 | -9.7 | -4.5
COC(=O)C1CN(Cc2ccc(Cl)cc2)CCS(=O)(=O)N1Cc1cn(Cc2ccc(F)cc2)nn1 (stereo not drawn) | 1.6 | nt | nt | -15.2 | 0.8 | nt | nt | nt
Oc1cc2c(cc1C(c1ccc(Br)cc1)N1CCCC1)OCO2 (stereo not drawn) | 1.2 | 60.5* | nt | 1.4 | 1.7 | nt | 11.2 | 18.2
Cc1cc(NC(=O)Nc2cccc(Cl)c2)n(-c2ccccc2)n1 | 5.5 | 6.3 | -3.5 | 4.8 | -5.6 | 0.6 | nt | nt
